{"source": "ChEMBL document CHEMBL3813689", "about": "“Discovery of Potent Benzofuran-Derived Diapophytoene Desaturase (CrtN) Inhibitors with Enhanced Oral Bioavailability for the Treatment of Methicillin-Resistant Staphylococcus aureus (MRSA) Infections” (J Med Chem, 2016)", "key": {"Staphylococcus aureus [1]": {"test_system": "Staphylococcus aureus", "assay": "Sensitization of Staphylococcus aureus Newman to immune clearance in human whole blood assessed as reduction in bacterial survival at 1 uM […] relative to control", "format": "functional"}, "Staphylococcus aureus [2]": {"test_system": "Staphylococcus aureus", "assay": "Antibacterial activity against Staphylococcus aureus USA400 MW2 infected Balb/c mouse assessed as reduction of bacterial survival in kidney at 1.3 mg, ip bid administered for 4.5 days followed by bacterial infection measured after 5 days", "format": "functional, organism-based", "summary_of_the_method": "(§1)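 Female BALB/c mice, 6–8 weeks. Compound in sterile water ip once and every 12 h for 108 h, total 50 or 200 mg/kg; water controls. Infected 12 h after first dose with 4 × 10^7 CFU USA400 MW2 (100 µL). Killed 5 days post infection; liver or kidney CFU counted on TSA after homogenising in PBS/0.1% Triton X-100. n = 13; two-tailed Mann-Whitney.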"}, "Trichophyton rubrum": {"test_system": "Trichophyton rubrum", "assay": "Antifungal activity against Trichophyton rubrum measured after 7 days by serial dilution method", "format": "functional", "summary_of_the_method": "(§2)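 Broth serial dilution MIC per NCCLS in RPMI 1640 buffered with 0.165 M MOPS; compounds in DMSO diluted in medium. Dermatophytes incubated at 28 °C, read at 7 days. MIC taken as lowest concentration giving ≥80% growth inhibition versus control (turbidity).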"}, "Staphylococcus aureus [3]": {"test_system": "Staphylococcus aureus", "assay": "Sensitization of Staphylococcus aureus USA300 LAC to immune clearance in human whole blood assessed as reduction in bacterial survival at 1 uM […] relative to control", "format": "functional"}, "Staphylococcus aureus [4]": {"test_system": "Staphylococcus aureus", "assay": "Antibacterial activity against Staphylococcus aureus USA400 MW2 infected Balb/c mouse assessed as reduction of bacterial survival in liver at 1.3 mg, ip bid administered for 4.5 days followed by bacterial infection measured after 5 days", "format": "functional", "summary_of_the_method": "as §1"}, "Staphylococcus aureus [5]": {"test_system": "Staphylococcus aureus", "assay": "Antibacterial activity against Staphylococcus aureus Mu50 infected Balb/c mouse assessed as reduction of bacterial survival in liver at 1.3 mg, ip bid administered for 4.5 days followed by bacterial infection measured after 5 days", "format": "functional"}, "Staphylococcus aureus [6]": {"test_system": "Staphylococcus aureus", "assay": "Sensitization of methicillin-resistant Staphylococcus aureus USA400 MW2 to immune clearance in human whole blood assessed as reduction in bacterial survival at 1 uM measured after 24 hrs relative to control", "format": "functional", "summary_of_the_method": "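Overnight cultures spun down and resuspended in sterile PBS at 1 × 10^7 CFU/mL. 40 µL mixed with 360 µL fresh whole blood from a healthy human volunteer, giving 1 × 10^6 CFU/mL. Incubated 6 h at 37 °C. Surviving CFU counted by plating dilutions on TSA.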"}, "[7]": {"assay": "Cytotoxicity against human WI38 cells measure after 72 hrs by SRB assay", "format": "cell-based", "settings": "WI-38, 72 h"}, "Staphylococcus aureus [8]": {"test_system": "Staphylococcus aureus", "assay": "Sensitization of methicillin-resistant Staphylococcus aureus Mu50 to immune clearance in human whole blood assessed as bacterial survival at 1 uM measured after 24 hrs (reference value: 16.1%)", "format": "functional"}, "Staphylococcus aureus [9]": {"test_system": "Staphylococcus aureus", "assay": "Sensitization of Staphylococcus aureus Newman to immune clearance in human whole blood assessed as bacterial survival at 1 uM measured after 24 hrs (reference value: 26.7%)", "format": "functional"}, "[10]": {"assay": "Cytotoxicity against HMEC1 measure after 72 hrs by SRB assay", "settings": "Homo sapiens, HMEC-1, 72 h"}, "[11]": {"assay": "Terminal half life in Sprague-Dawley rat at 5 mg/kg, iv administered as single dose", "format": "ADME, organism-based", "settings": "in vivo, read-out: beta t1/2 (converted)", "summary_of_the_method": "(§3)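 Male SD rats, 3 per group, single iv 5 mg/kg or oral 10 mg/kg. Blood sampled 0.083 (iv only), 0.25, 0.5, 1, 2, 4, 6, 8, 24 h postdose; plasma separated at 4 °C, stored −80 °C, analysed within 1 week. Parameters from plasma concentration-time data; F from dose-normalized AUC, oral vs iv.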"}, "Staphylococcus aureus [12]": {"test_system": "Staphylococcus aureus", "assay": "Inhibition of staphyloxanthin pigment formation in methicillin-resistant Staphylococcus aureus USA400 MW2 after 48 hrs by spectrophotometric method", "format": "functional, organism-based", "settings": "MW2, 48 h", "summary_of_the_method": "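MRSA grown in 4 mL TSB with 40 µL compound (2-fold serial dilutions from 20 mM DMSO stock) at 37 °C for 48 h, triplicate. Cells washed twice in PBS, pigment extracted with methanol, OD450 measured; IC50 from dose-response fit.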"}, "Staphylococcus aureus [13]": {"test_system": "Staphylococcus aureus", "assay": "Antibacterial activity against Staphylococcus aureus Mu50 infected Balb/c mouse assessed as reduction of bacterial survival in kidney at 5.2 mg, ip bid administered for 4.5 days followed by bacterial infection measured after 5 days", "format": "functional"}, "Staphylococcus aureus [14]": {"test_system": "Staphylococcus aureus", "assay": "Suppression in growth of Staphylococcus aureus Newman at 0.2 mM measured after overnight incubation by spectrophotometric method", "format": "organism-based", "settings": "in vitro, 200 µM", "summary_of_the_method": "(§4)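 Compound from 20 mM DMSO stock diluted in TSB to final 0.2 or 0.05 mM; DMSO growth controls; paraffin overlay. Overnight cultures inoculated to final OD600 ≈ 0.05; incubated at 37 °C overnight with OD600 read every 30 min.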"}, "Staphylococcus aureus [15]": {"test_system": "Staphylococcus aureus", "assay": "Sensitization of Staphylococcus aureus Newman to H2O2 assessed as bacterial survival at 1 uM measured after 24 hrs (reference value: 36.2%)", "format": "functional"}, "Staphylococcus aureus [16]": {"test_system": "Staphylococcus aureus", "assay": "Inhibition of staphyloxanthin pigment formation in Staphylococcus aureus Newman after 48 hrs by spectrophotometric method", "format": "functional, organism-based", "summary_of_the_method": "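Compounds as 20 mM DMSO stocks, serial 2-fold dilutions in DMSO; 40 µL added to 4 mL TSB culture, 37 °C for 48 h, in triplicate. Cells washed twice with PBS, pigment extracted with methanol, OD450 measured; IC50 from dose-response curve fit of OD data.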"}, "Staphylococcus aureus [17]": {"test_system": "Staphylococcus aureus", "assay": "Suppression in growth of methicillin-resistant Staphylococcus aureus Mu50 at 0.05 mM measured after overnight incubation by spectrophotometric method", "format": "organism-based", "settings": "50 µM", "summary_of_the_method": "as §4"}, "Nannizzia gypsea": {"test_system": "Nannizzia gypsea", "assay": "Antifungal activity against Microsporum gypseum measured after 7 days by serial dilution method", "format": "functional", "summary_of_the_method": "as §2"}, "[18]": {"assay": "Total plasma clearance in Sprague-Dawley rat at 5 mg/kg, iv administered as single dose", "format": "ADME, organism-based", "summary_of_the_method": "as §3"}, "Staphylococcus aureus [19]": {"test_system": "Staphylococcus aureus", "assay": "Antibacterial activity against Staphylococcus aureus Newman infected Balb/c mouse assessed as reduction of bacterial survival in heart at 5.2 mg, ip bid administered for 4.5 days followed by bacterial infection measured after 5 days", "format": "functional", "summary_of_the_method": "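Female BALB/c mice, 6–8 weeks, dosed ip with compound in sterile water once and every 12 h for 108 h; water vehicle controls. Challenged 12 h after first dose with 1 × 10^7 CFU Newman by retro-orbital injection. Kidneys and hearts homogenised in PBS/0.1% Triton X-100 and plated on TSA for CFU. n = 13 mice; two-tailed Mann-Whitney.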"}, "[20]": {"target": "Voltage-gated inwardly rectifying potassium channel KCNH2 (Homo sapiens, UniProt Q12809)", "sequence (Q12809 whole entry)": "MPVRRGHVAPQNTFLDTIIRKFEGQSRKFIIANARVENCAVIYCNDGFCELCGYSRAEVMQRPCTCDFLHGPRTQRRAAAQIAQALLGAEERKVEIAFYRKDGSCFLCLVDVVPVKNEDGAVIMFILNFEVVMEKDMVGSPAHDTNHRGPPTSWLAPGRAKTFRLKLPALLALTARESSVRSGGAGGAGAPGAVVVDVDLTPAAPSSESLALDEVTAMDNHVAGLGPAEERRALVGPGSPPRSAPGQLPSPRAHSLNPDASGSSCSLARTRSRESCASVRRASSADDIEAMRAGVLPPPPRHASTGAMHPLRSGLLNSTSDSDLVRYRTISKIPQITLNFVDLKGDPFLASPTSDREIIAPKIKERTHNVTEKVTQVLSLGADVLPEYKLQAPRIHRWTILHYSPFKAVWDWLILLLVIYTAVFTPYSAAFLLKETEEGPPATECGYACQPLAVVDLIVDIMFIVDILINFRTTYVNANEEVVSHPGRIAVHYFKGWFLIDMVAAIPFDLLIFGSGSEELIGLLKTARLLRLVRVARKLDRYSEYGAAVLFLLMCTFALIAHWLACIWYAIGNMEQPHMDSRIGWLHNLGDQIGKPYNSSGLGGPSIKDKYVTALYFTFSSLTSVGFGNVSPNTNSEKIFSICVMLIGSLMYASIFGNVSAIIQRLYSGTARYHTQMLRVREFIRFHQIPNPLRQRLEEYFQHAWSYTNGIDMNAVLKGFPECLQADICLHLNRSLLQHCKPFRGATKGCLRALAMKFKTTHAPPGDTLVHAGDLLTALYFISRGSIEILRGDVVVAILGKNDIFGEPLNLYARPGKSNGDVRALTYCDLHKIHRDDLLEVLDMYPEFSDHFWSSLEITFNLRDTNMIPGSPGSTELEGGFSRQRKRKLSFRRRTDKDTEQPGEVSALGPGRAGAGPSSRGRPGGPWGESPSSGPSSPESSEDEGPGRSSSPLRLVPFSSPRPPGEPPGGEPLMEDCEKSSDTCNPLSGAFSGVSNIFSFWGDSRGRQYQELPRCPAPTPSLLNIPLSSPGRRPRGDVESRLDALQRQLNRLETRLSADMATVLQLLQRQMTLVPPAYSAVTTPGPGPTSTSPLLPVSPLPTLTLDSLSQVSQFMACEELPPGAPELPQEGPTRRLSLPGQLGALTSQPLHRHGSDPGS", "assay": "Inhibition of human ERG expressed in CHO cells by Qpatch-clamp method", "format": "cell-based"}, "Trichophyton verrucosum": {"test_system": "Trichophyton verrucosum", "assay": "Antifungal activity against Trichophyton verrucosum measured after 7 days by serial dilution method", "format": "functional", "summary_of_the_method": "as §2"}}, "note": "Activity calls are given as the source filed them. No cut-off for these calls is given here."}
{"compound": "CN(C/C=C/c1ccc(C(F)(F)F)cc1)Cc1cccc2ccoc12.Cl", "values": [{"measurement": "fold change (FC)", "setting": "Staphylococcus aureus [1]", "result": 33}, {"measurement": "Activity", "setting": "Staphylococcus aureus [2]", "result": "Active"}, {"measurement": "MIC80", "setting": "Trichophyton rubrum", "result": 16, "unit": "µg/mL"}, {"measurement": "fold change (FC)", "setting": "Staphylococcus aureus [3]", "result": 10}, {"measurement": "Activity", "setting": "Staphylococcus aureus [4]", "result": 0.71, "unit": "deltalog10CFU"}, {"measurement": "Activity", "setting": "Staphylococcus aureus [5]", "result": 2.94, "unit": "deltalog10CFU"}, {"measurement": "fold change (FC)", "setting": "Staphylococcus aureus [6]", "result": 8}, {"measurement": "IC50", "setting": "[7]", "result": 47.9, "unit": "µM"}, {"measurement": "survival at 1 µM", "setting": "Staphylococcus aureus [8]", "result": 3, "unit": "%"}, {"measurement": "survival at 1 µM", "setting": "Staphylococcus aureus [9]", "result": 0.8, "unit": "%"}, {"measurement": "IC50", "setting": "[10]", "result": 67.1, "unit": "µM"}, {"measurement": "half-life", "setting": "[11]", "result": 8.23, "unit": "h"}, {"measurement": "IC50", "setting": "Staphylococcus aureus [12]", "result": 0.00545, "unit": "µM"}, {"measurement": "Activity", "setting": "Staphylococcus aureus [13]", "result": 1.11, "unit": "deltalog10CFU"}, {"measurement": "Activity", "setting": "Staphylococcus aureus [14]", "result": "Non-toxic"}, {"measurement": "survival at 1 µM", "setting": "Staphylococcus aureus [15]", "result": 1.2, "unit": "%"}, {"measurement": "IC50", "setting": "Staphylococcus aureus [16]", "result": 0.00393, "unit": "µM"}, {"measurement": "Activity", "setting": "Staphylococcus aureus [17]", "result": "Non-toxic"}, {"measurement": "MIC80 (lowest concentration giving ≥80% growth inhibition)", "setting": "Nannizzia gypsea", "result": 32, "unit": "µg/mL"}, {"measurement": "clearance", "setting": "[18]", "result": 54.3, "unit": "mL/min/kg"}, {"measurement": "Activity", "setting": "Staphylococcus aureus [19]", "result": 1.01, "unit": "deltalog10CFU"}, {"measurement": "IC50", "setting": "[20]", "result": 3.71, "unit": "µM"}, {"measurement": "MIC80 (lowest concentration giving ≥80% growth inhibition)", "setting": "Trichophyton verrucosum", "result": ">64", "unit": "µg/mL"}]}
